Values after ≈ are worked out from the molar mass of the structure shown. Active and inactive are the calls of the source. The rule behind the calls is not given here.
What was measured:
[1] = test system: Staphylococcus aureus; assay: Antibacterial activity against methicillin-sensitive Staphylococcus aureus isolate 1 planktonic cells after 24 hrs by microdilution assay; type: functional; settings: isolate 1, 24 h
Procedure, shortened: (§1)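 Planktonic cells at 1 × 10^5 CFU/mL were exposed to compound, and A580 was read at 0 h and after 24 h at 37 °C with shaking. Controls were medium plus microbes, with 1% (v/v) DMSO where the solvent was used. Relative cell number was calculated against the control. Results were confirmed by subculture in fresh medium (48 h, 37 °C) and plating. Conjugate concentrations were expressed as parent-antibiotic equivalents.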

[2] = test system: Staphylococcus aureus; assay: Antibacterial activity against methicillin-sensitive Staphylococcus aureus isolate 3 planktonic cells after 24 hrs by microdilution assay; type: functional; settings: isolate 3, 24 h; procedure, shortened: as §1
[3] = test system: Staphylococcus aureus; assay: Antibacterial activity against methicillin-sensitive Staphylococcus aureus isolate 5 planktonic cells after 24 hrs by microdilution assay; type: functional; settings: isolate 5, 24 h; procedure, shortened: as §1
[4] = test system: Staphylococcus aureus; assay: Antibacterial activity against methicillin-sensitive Staphylococcus aureus isolate 6 planktonic cells after 24 hrs by microdilution assay; type: functional; settings: isolate 6, 24 h; procedure, shortened: as §1
[5] = test system: Staphylococcus aureus; assay: Antibacterial activity against methicillin-sensitive Staphylococcus aureus ATCC 6538 planktonic cells at pH 7.4 after 24 hrs by microdilution method; type: functional; settings: ATCC 6538, 24 h
Procedure, shortened: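 Planktonic ATCC 6538 was tested by microdilution in medium adjusted to pH 5 or pH 7.4 with KOH or HCl, with pH checked by universal indicator. MIC50 was determined at each pH.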

[6] = test system: Staphylococcus aureus; assay: Bactericidal activity against methicillin-sensitive Staphylococcus aureus ATCC 6538 planktonic cells assessed as reduction in bacterial growth at 31.25 ug/ml up to 1 hr by time kill assay relative to control; type: functional; set-up: scale not given: the % may be the effect or the level left
Procedure, shortened: (§2)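 Time-kill per CLSI on planktonic cultures, set up as the microdilution assay: 1 × 10^5 CFU/mL, 37 °C with shaking. A580 is read at 0, 1, 2, 4, 8, 16 and 24 h, and growth is expressed relative to untreated medium + microbes control. Concentrations are parent-antibiotic equivalents.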

[7] = test system: Staphylococcus aureus; assay: Bactericidal activity against methicillin-resistant Staphylococcus aureus MR4-CIPS planktonic cells assessed as reduction in bacterial growth at 7.8 ug/ml after 2 hrs by time kill assay; type: functional; procedure, shortened: as §2
[8] = test system: Staphylococcus aureus; assay: Bactericidal activity against methicillin-resistant Staphylococcus aureus MR4-CIPS planktonic cells assessed as reduction in bacterial growth at 7.8 ug/ml after 24 hrs by time kill assay relative to control; type: functional; set-up: scale not given: the % may be the effect or the level left; procedure, shortened: as §2
[9] = test system: Staphylococcus aureus; assay: Bactericidal activity against Staphylococcus aureus ATCC 6538 biofilm using polystyrene as substrate assessed as reduction in colony forming units after 24 hrs; type: functional
Procedure, shortened: (§3)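 Biofilms were started from a 1 McFarland suspension, allowed to adhere 4 h at 37 °C on HA discs or polystyrene well bottoms, then rinsed. They were exposed 24 h at 37 °C to TSB containing 0.24–125 mg/L compound. Cells were detached in 0.5% saponin by 1 min vortexing, serially diluted and plated on Columbia (S. aureus) or MacConkey (P. aeruginosa) agar, 37 °C, 24 h. Read-out was mean CFU/mm² ± SEM; HA area was measured by X-ray tomography.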

[10] = test system: Pseudomonas aeruginosa; assay: Bactericidal activity against Pseudomonas aeruginosa ATCC 15442 biofilm using polystyrene as substrate assessed as reduction in colony forming units at 0.24 to 125 ug/ml after 24 hrs; type: functional; procedure, shortened: as §3
[11] = test system: Pseudomonas aeruginosa; assay: Bactericidal activity against Pseudomonas aeruginosa ATCC 15442 biofilm using hydroxyapatite as substrate assessed as reduction in colony forming units at 50 ug/ml at pH 4.8 to 7.4 after 24 hrs; type: functional
[12] = test system: Staphylococcus aureus; assay: Antibiofilm activity against Staphylococcus aureus ATCC 6538 assessed as reduction in bacterial adherence to HA at 15.6 to 250 ug/ml pretreated with HA for 24 hrs followed by organism inoculation measured after 24 hrs; type: functional
Procedure, shortened: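 HA spherules (final 10 mg/mL) in TSB were preincubated 24 h at 37 °C with shaking with compound (final 0.12–250 mg/L), then pelleted and the supernatant discarded. They were inoculated with 1 mL S. aureus at 10^5 CFU/mL. A580 was read at 0 and 24 h (37 °C, shaking) against controls without spherules and spherules without compound; spherules were also plated for CFU.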

[13] = test system: Staphylococcus aureus; assay: Antibiofilm activity against Staphylococcus aureus ATCC 6538 assessed as CFU counts at 25 ug/mL pretreated with HA for 24 hrs followed by organism inoculation measured after 24 hrs (reference value: 4.5 x 10^10CFU); type: functional
Procedure, shortened: (§4)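 HA discs were soaked 24 h at 37 °C in 2 mL compound solution, with DMSO or phosphate-buffer controls, then rinsed 3× with sterile water. Discs were inoculated with 2 mL of 0.5 McFarland S. aureus ATCC 6538 for biofilm formation. Biofilm CFU were counted after 24 h growth.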

[14] = test system: Staphylococcus aureus; assay: Antibiofilm activity against Staphylococcus aureus ATCC 6538 assessed as CFU counts at 50 ug/mL pretreated with HA for 24 hrs followed by organism inoculation measured after 24 hrs (reference value: 4.5 x 10^10CFU); type: functional; procedure, shortened: as §4
[15] = test system: Staphylococcus aureus; assay: Potency index, ratio of ciprofloxacin bactericidal concentration to compound bactericidal concentration for Staphylococcus aureus ATCC 6538; type: functional
[16] = test system: Aggregatibacter actinomycetemcomitans; assay: Antibiofilm activity against Aggregatibacter actinomycetemcomitans infected in jawbone peri-implant osteomyelitis Sprague-Dawley rat model assessed as reduction in bacterial count in bone at 10 mg/kg, ip single dose measured after 1 week post pharmacotherapy; type: functional; set-up: scale not given: the % may be the effect or the level left
Procedure, shortened: (§5)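 Rats carried two titanium implants each, preinoculated with A. actinomycetemcomitans D7S-1 biofilm (10^9 CFU), placed bilaterally in palatal bone. One week after surgery, randomized groups received i.p. doses in sterile saline; the negative control was endotoxin-free saline. One week after treatment, 1 cm² peri-implant tissue and bone were homogenized in 0.5% saponin, serially diluted 10-fold and spread-plated on modified TSB (37 °C, 5% CO2, 48 h). Read-out was CFU/g and mean log10 reduction; analysts were blinded.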

[17] = test system: Aggregatibacter actinomycetemcomitans; assay: Antibiofilm activity against Aggregatibacter actinomycetemcomitans infected in jawbone peri-implant osteomyelitis Sprague-Dawley rat model assessed as reduction in bacterial count in bone at 0.1 to 1 mg/kg, ip single dose measured after 1 week post pharmacotherapy; type: functional, organism-based; procedure, shortened: as §5
[18] = test system: Aggregatibacter actinomycetemcomitans; assay: Antibiofilm activity against Aggregatibacter actinomycetemcomitans infected in jawbone peri-implant osteomyelitis Sprague-Dawley rat model assessed as mean CFU count/gram at 10 mg/kg, ip single dose measured after 1 week post pharmacotherapy; type: functional, organism-based; procedure, shortened: as §5
[19] = test system: Aggregatibacter actinomycetemcomitans; assay: Antibiofilm activity against Aggregatibacter actinomycetemcomitans infected in jawbone peri-implant osteomyelitis Sprague-Dawley rat model assessed as mean CFU count/gram at 0.3 mg/kg, ip administered 3 times per week measured after 1 week post pharmacotherapy; type: functional, organism-based; procedure, shortened: as §5
[20] = test system: Staphylococcus aureus; assay: Bactericidal activity against methicillin-susceptible Staphylococcus aureus ATCC 6538 planktonic cells assessed as reduction in bacterial growth at 15.6 ug/ml after 2 hrs by time kill assay
[21] = test system: Staphylococcus aureus; assay: Bactericidal activity against methicillin-susceptible Staphylococcus aureus ATCC 6538 planktonic cells assessed as reduction in bacterial growth at 15.6 ug/ml after 24 hrs by time kill assay; set-up: scale not given: the % may be the effect or the level left

## O=C(O)c1cn(C2CC2)c2cc(N3CCN(C(=O)Oc4ccc(CC(P(=O)(O)O)P(=O)(O)O)cc4)CC3)c(F)cc2c1=O
[1]
  MIC: 3.9 µg/mL (≈ 6.1 µM)
[2]
  MIC: 0.49 µg/mL (≈ 0.766 µM)
[3]
  MIC: 1.9 µg/mL (≈ 2.97 µM)
[4]
  MIC: 7.8 µg/mL (≈ 12.2 µM)
[5]
  MIC50: 15.6 µg/mL (≈ 24.4 µM)
  MIC90: 31.2 µg/mL (≈ 48.9 µM)
[6]
  Activity: 100%
[7]
  Activity: Active
[8]
  Activity: 50%
[9]
  MBIC50: 15.6 to 31.2 µg/mL
[10]
  Activity: inactive
[11]
  Activity: Active
[12]
  Activity: Active
[13]
  Activity: Active
[14]
  Activity: Active
[15]
  Ratio: 20
[16]
  Activity: 99%
[17]
  Activity: Active
[18]
  Activity: Active
[19]
  Activity: Active
[20]
  Activity: Active
[21]
  Activity: 50%
